Measured values from ChEMBL document CHEMBL1152936, “Human sialidase inhibitors: design, synthesis, and biological evaluation of 4-acetamido-5-acylamido-2-fluoro benzoic acids” (Bioorg Med Chem, 2009).
The source made the active and inactive calls. No cut-off for these calls is given here.

Columns and labels:
[1] = molecular target: Sialidase-1 (Homo sapiens) (UniProt Q99519); assay: Inhibition of human NEU1 transiently transfected in HEK293 cells at 1 mM by fluorimetric analysis; format: cell-based
Method in brief: (§1)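 Enzyme source was the crude supernatant of homogenates from HEK-293 cells transiently transfected with a full-length human sialidase cDNA plasmid. The reaction contained 10–20 nmol substrate (4MU-Neu5Ac) as bound sialic acid, 0.2 mg BSA, sodium acetate pH 4.6 and 0.2 mg Triton X-100. It was incubated at 37 °C for 10–30 min, and released sialic acid was quantified. Inhibitors were tested at 1 mM and reported as percent inhibition.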

[2] = molecular target: T1, Sialidase-3 (Homo sapiens, UniProt Q9UQ49); assay: Inhibition of human NEU3 transiently transfected in HEK293 cells by fluorimetric analysis; format: cell-based
T1 sequence (Q9UQ49 whole entry): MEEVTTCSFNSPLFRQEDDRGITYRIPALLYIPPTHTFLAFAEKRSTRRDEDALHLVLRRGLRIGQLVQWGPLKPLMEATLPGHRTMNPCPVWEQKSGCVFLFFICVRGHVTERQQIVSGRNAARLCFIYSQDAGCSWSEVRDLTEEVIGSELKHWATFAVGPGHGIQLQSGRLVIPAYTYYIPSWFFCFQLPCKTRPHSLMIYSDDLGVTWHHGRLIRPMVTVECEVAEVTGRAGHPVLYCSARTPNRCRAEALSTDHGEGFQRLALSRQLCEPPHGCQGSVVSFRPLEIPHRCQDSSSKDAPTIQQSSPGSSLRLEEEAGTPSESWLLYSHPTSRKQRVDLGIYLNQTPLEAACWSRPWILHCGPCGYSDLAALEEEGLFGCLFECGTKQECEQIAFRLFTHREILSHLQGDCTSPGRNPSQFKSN
Method in brief: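 The sialidase was the crude supernatant of homogenized HEK-293 cells transiently transfected with full-length human NEU3 cDNA. The mixture held 10–20 nmol 4MU-Neu5Ac as bound sialic acid, 0.2 mg BSA, sodium acetate pH 4.6 and 0.2 mg Triton X-100, run at 37 °C for 10–30 min. Released sialic acid was measured, and IC50 came from nonlinear regression of concentration–inhibition curves.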

[3] = molecular target: T2, Sialidase-4 (Homo sapiens, UniProt Q8WWR8); assay: Inhibition of human NEU4 transiently transfected in HEK293 cells by fluorimetric analysis
T2 sequence (Q8WWR8 whole entry): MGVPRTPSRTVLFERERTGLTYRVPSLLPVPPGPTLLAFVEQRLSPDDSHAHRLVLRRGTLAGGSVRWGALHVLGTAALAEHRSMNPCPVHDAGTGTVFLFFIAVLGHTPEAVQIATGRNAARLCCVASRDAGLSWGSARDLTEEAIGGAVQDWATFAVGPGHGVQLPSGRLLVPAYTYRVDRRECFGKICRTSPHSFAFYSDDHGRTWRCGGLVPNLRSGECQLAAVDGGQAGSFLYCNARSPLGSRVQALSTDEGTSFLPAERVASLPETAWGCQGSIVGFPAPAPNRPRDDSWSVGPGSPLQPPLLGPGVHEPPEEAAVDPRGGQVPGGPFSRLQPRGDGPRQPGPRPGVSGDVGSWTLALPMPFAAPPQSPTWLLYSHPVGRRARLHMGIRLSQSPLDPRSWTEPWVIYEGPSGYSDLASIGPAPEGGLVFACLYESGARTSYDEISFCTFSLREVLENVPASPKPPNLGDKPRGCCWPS

[4] = molecular target: T3, Sialidase-4 (Homo sapiens) (UniProt Q8WWR8); assay: Inhibition of human NEU4 transiently transfected in HEK293 cells at 1 mM by fluorimetric analysis; format: cell-based; method in brief: as §1
T3 sequence (whole entry): T2 sequence (Q8WWR8 whole entry)

[5] = molecular target: T4, Sialidase-3 (Homo sapiens) (UniProt Q9UQ49); assay: Inhibition of human NEU3 transiently transfected in HEK293 cells at 1 mM by fluorimetric analysis; format: cell-based; method in brief: as §1
T4 sequence (whole entry): T1 sequence (Q9UQ49 whole entry)

[6] = molecular target: T1, Sialidase-3; assay: Inhibition of human NEU3 transiently transfected in HEK293T cells by fluorimetric high-performance liquid chromatography; format: cell-based, HEK-293T
Method in brief: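 Crude supernatant of homogenates from HEK-293 cells transiently transfected with full-length human sialidase cDNA. Reaction: 10–20 nmol substrate as bound sialic acid, 0.2 mg BSA, sodium acetate pH 4.6, 0.2 mg Triton X-100.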

Row | SMILES | inhibition [1] | IC50 [2] | IC50 [3] | inhibition [4] | inhibition [5] | IC50 [6]
1 | CC(=O)Nc1cc(F)c(C(=O)O)cc1NC(=O)c1ccc(-c2ccccc2)cc1 | inactive | ≥ 5000 µM | ≥ 5000 µM |  |  | 
2 | CCCCC(=O)Nc1cc(C(=O)O)c(F)cc1NC(C)=O | inactive |  |  | < 5% | 13% | 
3 | CCCC(=O)Nc1cc(C(=O)O)c(F)cc1NC(C)=O | inactive |  |  | < 5% | inactive | 
4 | CC(=O)Nc1cc(F)c(C(=O)O)cc1NC(C)=O | inactive | > 2000 µM |  | 8% | 23% | 
5 | CC(=O)Nc1cc(F)c(C(=O)O)cc1NC(=O)C(C)C | inactive |  |  | 11% | inactive | 
6 | CC(=O)Nc1cc(F)c(C(=O)O)cc1NC(=O)C(C)(C)C | inactive |  |  | < 5% | inactive | 
7 | CC(=O)Nc1cc(F)c(C(=O)O)cc1NC(=O)c1ccccc1 | inactive |  |  | inactive | inactive | 
8 | CCC(C)C(=O)Nc1cc(C(=O)O)c(F)cc1NC(C)=O (stereo unspecified) | inactive |  |  | inactive | inactive | 
9 | CCC(CC)C(=O)Nc1cc(C(=O)O)c(F)cc1NC(C)=O | inactive |  |  | < 5% | inactive | 
10 | CC(=O)N[C@H]1[C@H]([C@H](O)[C@H](O)CO)OC(C(=O)O)=C[C@@H]1O [NEU5AC2EN] |  |  |  |  |  | 60 µM
11 | CC(=O)Nc1cc(F)c(C(=O)O)cc1NC(=O)C1CC1 | inactive |  |  | inactive | inactive | 
12 | CC(=O)Nc1cc(F)c(C(=O)O)cc1NC(=O)C1CCCCC1 | inactive |  |  | 6% | inactive | 
13 | CC(=O)Nc1cc(F)c(C(=O)O)cc1NC(=O)C1CCCC1 | inactive |  |  | inactive | inactive | 
14 | CC(=O)Nc1cc(F)c(C(=O)O)cc1NC(=O)c1ccc2ccccc2c1 | inactive |  |  | 10% | 8% | 
